Data published in ChEMBL document CHEMBL2057112, “Enamino-oxindole HIV protease inhibitors” (Bioorg Med Chem Lett, 2012).

How the values were obtained:
[1] = Inhibition of wild type Human immunodeficiency virus protease expressed in Escherichia coli using ArgGlu(EDANS)SerGlnAsnTyrProIleValGlnLys(DABCYL)Arg as substrate preincubated with compound for 0.5 to 1 min measured by fluorometric analysis at pH 6.5
[2] = tested on: Human immunodeficiency virus 1; assay: Antiviral activity against Human immunodeficiency virus 1 HXB2 expressing protease M8 mutant infected in human MT4 cells after 5 days by MTT assay; assay type: functional, organism-based; settings: Human immunodeficiency virus 1, HXB2, MT4, 120 h
[3] = Inhibition of Human immunodeficiency virus protease M9 mutant expressed in Escherichia coli using ArgGlu(EDANS)SerGlnAsnTyrProIleValGlnLys(DABCYL)Arg as substrate preincubated with compound for 0.5 to 1 min measured by fluorometric analysis at pH 6.5
[4] = tested on: Human immunodeficiency virus 1; assay: Antiviral activity against Human immunodeficiency virus 1 HXB2 expressing protease M9 mutant infected in human MT4 cells after 5 days by MTT assay; assay type: functional, organism-based; settings: Human immunodeficiency virus 1, HXB2, MT4, 120 h
[5] = tested on: Human immunodeficiency virus 1; assay: Antiviral activity against Human immunodeficiency virus 1 HXB2 expressing protease M10 mutant infected in human MT4 cells after 5 days by MTT assay; assay type: functional, organism-based; settings: Human immunodeficiency virus 1, HXB2, MT4, 120 h
[6] = Inhibition of Human immunodeficiency virus protease M10 mutant expressed in Escherichia coli using ArgGlu(EDANS)SerGlnAsnTyrProIleValGlnLys(DABCYL)Arg as substrate preincubated with compound for 0.5 to 1 min measured by fluorometric analysis at pH 6.5
[7] = tested on: Human immunodeficiency virus 1; assay: Antiviral activity against Human immunodeficiency virus 1 HXB2 expressing wild type protease infected in human MT4 cells after 5 days by MTT assay; assay type: functional, organism-based; settings: Human immunodeficiency virus 1, HXB2, MT4, 120 h
[8] = Inhibition of Human immunodeficiency virus protease M8 mutant expressed in Escherichia coli using ArgGlu(EDANS)SerGlnAsnTyrProIleValGlnLys(DABCYL)Arg as substrate preincubated with compound for 0.5 to 1 min measured by fluorometric analysis at pH 6.5
[9] = tested on: Human immunodeficiency virus 1; assay: Antiviral activity against Human immunodeficiency virus 1 HXB2 expressing protease M3 mutant infected in human MT4 cells after 5 days by MTT assay; assay type: functional, organism-based; settings: Human immunodeficiency virus 1, HXB2, MT4, 120 h
Summary of the method: (§1)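 MT-4 cells (AIDS Research and Reference Reagent Program) exposed to 50% tissue culture infective doses (TCID₅₀) of virus with various concentrations of test compound for 5 days. MTT solution then added and absorbance measured. Mutant strains carry 10–17 resistance mutations with phenotypic resistance to marketed PIs; all include I84V except M7. IC₅₀ reported.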

[10] = tested on: Human immunodeficiency virus 1; assay: Antiviral activity against Human immunodeficiency virus 1 HXB2 expressing protease M5 mutant infected in human MT4 cells after 5 days by MTT assay; assay type: functional, organism-based; settings: Human immunodeficiency virus 1, HXB2, MT4, 120 h; summary of the method: as §1
[11] = tested on: Human immunodeficiency virus 1; assay: Antiviral activity against Human immunodeficiency virus 1 HXB2 expressing protease M4 mutant infected in human MT4 cells after 5 days by MTT assay; assay type: functional, organism-based; settings: Human immunodeficiency virus 1, HXB2, MT4, 120 h; summary of the method: as §1
[12] = tested on: Human immunodeficiency virus 1; assay: Antiviral activity against Human immunodeficiency virus 1 HXB2 expressing protease M6 mutant infected in human MT4 cells after 5 days by MTT assay; assay type: functional, organism-based; settings: Human immunodeficiency virus 1, HXB2, MT4, 120 h; summary of the method: as §1
[13] = tested on: Human immunodeficiency virus 1; assay: Antiviral activity against Human immunodeficiency virus 1 HXB2 expressing protease M7 mutant infected in human MT4 cells after 5 days by MTT assay; assay type: functional, organism-based; settings: Human immunodeficiency virus 1, HXB2, MT4, 120 h; summary of the method: as §1

SMILES | Ki [1] [nM] | IC50 [2] [nM] | Ki [3] [nM] | IC50 [4] [nM] | IC50 [5] [nM] | Ki [6] [nM] | IC50 [7] [nM] | Ki [8] [nM] | IC50 [9] [nM] | IC50 [10] [nM] | IC50 [11] [nM] | IC50 [12] [nM] | IC50 [13] [nM]
CCN(C=C1C(=O)Nc2ccc(S(=O)(=O)N(CC(C)C)C[C@@H](O)[C@H](Cc3ccccc3)NC(=O)O[C@H]3CO[C@H]4OCC[C@H]43)cc21)CC (mixture of isomers) | < 0.1 | 40 | < 0.3 | 21 | 41 | < 1 | 38 | – | – | – | – | – | –
CC(C)CN(C[C@@H](O)[C@H](Cc1ccccc1)NC(=O)O[C@H]1CO[C@H]2OCC[C@H]21)S(=O)(=O)c1ccc2c(c1)CC(=O)N2 | < 0.1 | 150 | 0.95 | 110 | 930 | 14 | 82 | 0.53 | – | – | – | – | –
CC(C)CN(C[C@@H](O)[C@H](Cc1ccccc1)NC(=O)O[C@H]1CO[C@H]2OCC[C@H]21)S(=O)(=O)c1ccc2c(c1)C(=CNCCO)C(=O)N2 (mixture of isomers) | < 0.1 | – | < 0.3 | 800 | 400 | < 1 | > 400 | 0.11 | – | – | – | – | –
CCNC=C1C(=O)Nc2ccc(S(=O)(=O)N(CC(C)C)C[C@@H](O)[C@H](Cc3ccccc3)NC(=O)O[C@H]3CO[C@H]4OCC[C@H]43)cc21 (mixture of isomers) | < 0.1 | 35 | < 0.3 | 27 | 80 | < 1 | 28 | – | – | – | – | – | –
CC(C)CN(C[C@@H](O)[C@H](Cc1ccccc1)NC(=O)O[C@H]1CO[C@H]2OCC[C@H]21)S(=O)(=O)c1ccc2c(c1)C(=CNC(C)(C)C)C(=O)N2 (mixture of isomers) | < 0.1 | 35 | 0.72 | 25 | 200 | 14 | 9 | 0.35 | – | – | – | – | –
Cc1nc(CNC=C2C(=O)Nc3ccc(S(=O)(=O)N(CC(C)C)C[C@@H](O)[C@H](Cc4ccccc4)NC(=O)O[C@H]4CO[C@H]5OCC[C@H]54)cc32)cs1 (mixture of isomers) | < 0.1 | 40 | < 0.3 | 30 | 29 | < 1 | 45 | – | – | – | – | – | –
CC(C)CN(C[C@@H](O)[C@H](Cc1ccccc1)NC(=O)O[C@H]1CO[C@H]2OCC[C@H]21)S(=O)(=O)c1ccc2c(c1)C(=CNc1ccccc1)C(=O)N2 | < 0.1 | 110 | 1.2 | 100 | > 400 | 13 | 13 | 0.46 | – | – | – | – | –
CC(C)CN(C[C@@H](O)[C@H](Cc1ccccc1)NC(=O)O[C@H]1CO[C@H]2OCC[C@H]21)S(=O)(=O)c1ccc2c(c1)C(=CN)C(=O)N2 (mixture of isomers) | < 0.1 | 200 | < 0.3 | 200 | 180 | 3 | 300 | – | – | – | – | – | –
CC(C)CN(C[C@@H](O)[C@H](Cc1ccccc1)NC(=O)O[C@H]1CO[C@H]2OCC[C@H]21)S(=O)(=O)c1ccc2c(c1)C(=CNC1CC1)C(=O)N2 (mixture of isomers) | < 0.1 | 32 | < 0.3 | 25 | 300 | 2.1 | 24 | 0.12 | – | – | – | – | –
CC(C)CN(C[C@@H](O)[C@H](Cc1ccccc1)NC(=O)O[C@H]1CO[C@H]2OCC[C@H]21)S(=O)(=O)c1ccc2c(c1)C(=CN(C)C)C(=O)N2 (mixture of isomers) | < 0.1 | 90 | < 0.3 | 65 | 70 | < 1 | 93 | – | – | – | – | – | –
CC(C)CN(C[C@@H](O)[C@H](Cc1ccccc1)NC(=O)O[C@H]1CO[C@H]2OCC[C@H]21)S(=O)(=O)c1ccc2c(c1)C(=CNCc1ccncc1)C(=O)N2 (mixture of isomers) | < 0.1 | 270 | < 0.3 | 220 | 110 | < 1 | 300 | – | – | – | – | – | –
CC(C)CN(C[C@@H](O)[C@H](Cc1ccccc1)NC(=O)O[C@H]1CO[C@H]2OCC[C@H]21)S(=O)(=O)c1ccc2c(c1)C(=CNCC1CCCCC1)C(=O)N2 (mixture of isomers) | < 0.1 | 27 | < 0.3 | 9 | 40 | < 1 | 9.7 | 0.16 | 21 | 18 | 30 | 25 | –
COCCNC=C1C(=O)Nc2ccc(S(=O)(=O)N(CC(C)C)C[C@@H](O)[C@H](Cc3ccccc3)NC(=O)O[C@H]3CO[C@H]4OCC[C@H]43)cc21 (mixture of isomers) | 0.11 | – | < 0.3 | 42 | 48 | 1.2 | 70 | < 0.1 | – | – | – | – | –
CC(C)CN(C[C@@H](O)[C@H](Cc1ccccc1)NC(=O)O[C@H]1CO[C@H]2OCC[C@H]21)S(=O)(=O)c1ccc2c(c1)C(=CNCCc1ccccc1)C(=O)N2 (mixture of isomers) | < 0.1 | 61 | < 0.3 | 28 | 110 | 1.3 | 22 | 0.17 | – | – | – | – | –
CNC=C1C(=O)Nc2ccc(S(=O)(=O)N(CC(C)C)C[C@@H](O)[C@H](Cc3ccccc3)NC(=O)O[C@H]3CO[C@H]4OCC[C@H]43)cc21 (mixture of isomers) | < 0.1 | – | < 0.3 | 50 | 93 | < 1 | 60 | 0.11 | 51 | – | – | – | –
CC(C)CN(C[C@@H](O)[C@H](Cc1ccccc1)NC(=O)O[C@H]1CO[C@H]2OCC[C@H]21)S(=O)(=O)c1ccc2c(c1)C(=CNCc1nc3ccccc3[nH]1)C(=O)N2 (mixture of isomers) | < 0.1 | – | < 0.3 | – | – | < 1 | > 400 | – | – | – | – | – | –
CC(C)CN(C[C@@H](O)[C@H](Cc1ccccc1)NC(=O)O[C@H]1CO[C@H]2OCC[C@H]21)S(=O)(=O)c1ccc2c(c1)C(=CNC(C)C)C(=O)N2 (mixture of isomers) | < 0.1 | 30 | < 0.3 | 19 | 60 | < 1 | 15 | 0.11 | – | – | – | – | –
CC(C)CN(C[C@@H](O)[C@H](Cc1ccccc1)NC(=O)O[C@H]1CO[C@H]2OCC[C@H]21)S(=O)(=O)c1ccc2c(c1)C(=CNCc1ccc3ccccc3n1)C(=O)N2 (mixture of isomers) | 0.1 | 34 | < 0.3 | 23 | 27 | < 1 | 35 | < 0.1 | 21 | – | 40 | 25 | –
CC(C)CN(C[C@@H](O)[C@H](Cc1ccccc1)NC(=O)O[C@H]1CO[C@H]2OCC[C@H]21)S(=O)(=O)c1ccc2c(c1)C(=CNCc1ccccc1)C(=O)N2 (mixture of isomers) | < 0.1 | 35 | < 0.3 | – | 30 | < 1 | 14 | – | 13 | 20 | 20 | 18 | 4.1
CCCNC=C1C(=O)Nc2ccc(S(=O)(=O)N(CC(C)C)C[C@@H](O)[C@H](Cc3ccccc3)NC(=O)O[C@H]3CO[C@H]4OCC[C@H]43)cc21 (mixture of isomers) | 0.12 | – | < 0.3 | 40 | 120 | < 1 | 30 | < 0.1 | 40 | – | – | – | –
CC(C)CN(C[C@@H](O)[C@H](Cc1ccccc1)NC(=O)O[C@H]1CO[C@H]2OCC[C@H]21)S(=O)(=O)c1ccc2c(c1)C(=CNCCN(C)C)C(=O)N2 (mixture of isomers) | < 0.1 | – | < 0.3 | – | – | 1.7 | > 400 | 0.57 | – | – | – | – | –
CC(C)CN(C[C@@H](O)[C@H](Cc1ccccc1)NC(=O)O[C@H]1CO[C@H]2OCC[C@H]21)S(=O)(=O)c1ccc2c(c1)C(=CNCCNc1ccccc1)C(=O)N2 (mixture of isomers) | < 0.1 | 160 | < 0.3 | 80 | 120 | 3 | > 80 | 0.39 | – | – | – | – | –
